According to ChEMBL document CHEMBL4049439, “Synthesis and Characterization of Tetrahydropyran-Based Bacterial Topoisomerase Inhibitors with Antibacterial Activity against Gram-Negative Bacteria” (J Med Chem, 2017):
Converted amounts (≈) assume the structure as drawn. The source made the active and inactive calls. No cut-off for these calls is given here.

How the values were obtained:
[1] = Cardiotoxicity against human induced pluripotent stem cell-derived cardiomyocytes assessed as total drug concentration causing effect on spontaneous rhythm after 5 to 60 mins by Fluo-4 dye based fluorescence assay; type: toxicity; settings: cardiac muscle cell
How it was run: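 Spontaneous beating rhythm of human iPSC-derived cardiomyocytes monitored. Reported value is the lowest active concentration, free or total. Free/total conversion corrected for 20% serum in the test solution.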

[2] = Apparent clearance in NMRI mouse at 120 mg/kg, sc by LC-MS/MS analysis; type: ADME, organism-based; settings: in vivo
How it was run: (§1)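 Mice dosed iv at 10 mg/kg or sc at 120 mg/kg. AUC normalized to dose (μg·h/(mL·dose)). Unbound AUC derived using fraction unbound. Clearance, Vdss and terminal half-life also derived.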

[3] = tested on: Mus musculus; assay: Dose normalized unbound AUC in NMRI mouse at 120 mg/kg, sc by LC-MS/MS analysis; type: ADME, organism-based; settings: in vivo; how it was run: as §1
[4] = Fraction unbound in NMRI mouse plasma at 120 mg/kg, sc by rapid equilibrium dialysis; type: ADME, organism-based; how it was run: as §1
[5] = tested on: Cavia porcellus; assay: (§2) Cardiotoxicity in Dunkin-Hartley guinea pig assessed as free plasma concentration causing effect on QRS interval administered as iv at 3 mg/kg for first 20 mins of infusion followed by 10 mg/kg for second 20 mins of infusion followed by 30 mg/kg for third 20 mins of infusion by LC-MS/MS analysis; type: toxicity, organism-based; settings: in vivo
How it was run: (§3)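 Anesthetized guinea pigs received 3, 10 and 30 mg/kg iv over three consecutive 20 min periods. MAP, HR and ECG intervals (PR, QRS, RR, QT) recorded continuously. Blood drawn at the end of each period for drug levels. Value is the lowest plasma concentration differing from vehicle-treated animals. Free level uses unbound fraction from rapid equilibrium dialysis of guinea pig plasma.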

[6] = Clearance in dog at 1 mg/kg, iv by LC-MS/MS analysis; type: ADME, organism-based, Canis lupus familiaris; settings: in vivo
How it was run: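 Dogs given 1 mg/kg iv. Clearance (mL/min/kg) and half-life (h) derived from plasma profiles.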

[7] = tested on: Mus musculus; assay: Dose normalized AUC in NMRI mouse at 120 mg/kg, sc by LC-MS/MS analysis; type: ADME, organism-based; settings: in vivo; how it was run: as §1
[8] = tested on: Escherichia coli; assay: Antibacterial activity against Escherichia coli ATCC 25922 infected in cyclophosphamide-induced neutropenic NMRI mouse model assessed as log reduction in colony forming units in thighs at 360 mg/kg, sc treated 2 hrs post infection measured 5.5 hrs post dose; type: functional
How it was run: (§4)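 Neutropenic murine thigh infection with an E. coli strain, compound given subcutaneously. Thigh CFU counted 7.5 h post-infection (5.5 h post-treatment). Net change expressed relative to CFU at treatment start.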

[9] = tested on: Cavia porcellus; assay: as §2, with “mean arterial pressure” for “QRS interval”; type: toxicity, organism-based; settings: in vivo; how it was run: as §3
[10] = tested on: Enterococcus faecalis; assay: Antibacterial activity against Enterococcus faecalis by CLSI broth microdilution method; type: functional
[11] = Volume of distribution at steady state in Wistar rat at 10 mg/kg, iv by LC-MS/MS analysis; type: ADME, organism-based; settings: in vivo, read-out: Vdss
How it was run: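 Rats received a single intravenous dose of 10 or 1 mg/kg depending on the compound. Clearance, unbound clearance, Vdss, terminal half-life and dose-normalized AUC were derived from plasma exposure, with unbound fraction (fu) reported for this species.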

[12] = tested on: Escherichia coli; assay: Antibacterial activity against Escherichia coli ATCC 25922 infected in cyclophosphamide-induced neutropenic NMRI mouse model assessed as reduction in colony forming units in thighs at 120 mg/kg, sc treated 2 hrs post infection measured 5.5 hrs post dose; type: functional, organism-based; how it was run: as §4
[13] = Terminal half-life in NMRI mouse at 120 mg/kg, sc by LC-MS/MS analysis; type: ADME, organism-based; settings: in vivo, read-out: beta t1/2 (converted); how it was run: as §1
[14] = tested on: Acinetobacter baumannii; assay: Antibacterial activity against multi-drug resistant Acinetobacter baumannii by CLSI broth microdilution method; type: functional
[15] = tested on: Escherichia coli; assay: Antibacterial activity against Escherichia coli ATCC 25922 by CLSI broth microdilution method; type: functional
[16] = Fraction unbound in NMRI mouse at 10 mg/kg, iv by rapid equilibrium dialysis; type: ADME, organism-based; settings: plasma; how it was run: as §1
[17] = Volume of distribution at steady state in NMRI mouse at 10 mg/kg, iv by LC-MS/MS analysis; type: ADME, organism-based; settings: in vivo, read-out: Vdss
How it was run: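 Mice received a single dose of 10 mg/kg intravenously, or 120 mg/kg subcutaneously for one compound. Clearance, Vdss, half-life, unbound fraction and dose-normalized AUC were derived from plasma exposure.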

[18] = tested on: Escherichia coli; assay: Antibacterial activity against wild-type Escherichia coli MG1655 by CLSI broth microdilution method; type: functional; settings: K-12 substr. MG1655
How it was run: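 MIC (μg/mL) determined on wild-type E. coli MG1655, the parent of isogenic strains with truncated LPS or deleted TolC or AcrAB efflux.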

[19] = tested on: Escherichia coli; assay: Antibacterial activity against Escherichia coli MG1655 harboring rfac deletion mutant by CLSI broth microdilution method; type: functional; settings: K-12 substr. MG1655
How it was run: (§5)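 MIC (μg/mL) measured against engineered derivatives of E. coli MG1655. ΔrfaC has truncated LPS (raised permeability). ΔtolC lacks the outer-membrane TolC efflux component. ΔacrAB lacks the AcrAB efflux system of the cytoplasmic membrane.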

[20] = Ratio of AUC in NMRI mouse to MIC for methicillin-sensitive Staphylococcus aureus A-1178 infected in cyclophosphamide-induced neutropenic NMRI mouse model at 40 mg/kg/day
[21] = Terminal half-life in NMRI mouse at 10 mg/kg, iv by LC-MS/MS analysis; type: ADME, organism-based; settings: in vivo, read-out: beta t1/2 (converted); how it was run: as §1
[22] = tested on: Escherichia coli; assay: Ratio of MIC for wild-type Escherichia coli MG1655 to MIC for Escherichia coli MG1655 harboring tolC deletion mutant; type: functional, K-12 substr. MG1655
How it was run: (§6)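 Fold change in MIC for each MG1655 derivative (ΔacrAB, ΔrfaC, ΔtolC) relative to the MIC measured on wild-type E. coli MG1655, with both MICs in μg/mL.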

[23] = tested on: Escherichia coli; assay: Ratio of MIC for wild-type Escherichia coli MG1655 to MIC for Escherichia coli MG1655 harboring rfac deletion mutant; type: functional, K-12 substr. MG1655; how it was run: as §6
[24] = tested on: Staphylococcus aureus; assay: Antibacterial activity against methicillin-sensitive Staphylococcus aureus A-1178 infected in cyclophosphamide-induced neutropenic NMRI mouse model assessed as log reduction in colony forming units in thighs at 40 mg/kg, sc treated 2 hrs post infection measured 22 hrs post dose; type: functional
How it was run: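 Neutropenic mouse thigh model infected with a methicillin-sensitive S. aureus strain, subcutaneous dosing. Thigh CFU measured 24 h post-infection (22 h post-treatment). Net log reduction given against CFU at treatment start.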

[25] = Solubility of the compound at pH 1 to 9; type: physicochemical; settings: buffer
[26] = tested on: Mus musculus; assay: Dose normalized unbound AUC in NMRI mouse at 10 mg/kg, iv by LC-MS/MS analysis; type: ADME, organism-based; settings: in vivo; how it was run: as §1
[27] = tested on: Escherichia coli; assay: Antibacterial activity against Escherichia coli MG1655 harboring AcrAB deletion mutant by CLSI broth microdilution method; type: functional; settings: K-12 substr. MG1655; how it was run: as §5
[28] = tested on: Escherichia coli; assay: Ratio of MIC for wild-type Escherichia coli MG1655 to MIC for Escherichia coli MG1655 harboring AcrAB deletion mutant; type: functional, K-12 substr. MG1655; how it was run: as §6
[29] = tested on: Escherichia coli; assay: Antibacterial activity against Escherichia coli MG1655 harboring tolC deletion mutant by CLSI broth microdilution method; type: functional; settings: K-12 substr. MG1655; how it was run: as §5

COc1ccc2ccc(=O)n(C[C@H](N)[C@@H]3CC[C@@H](NCc4ccc5c(n4)NC(=O)CO5)CO3)c2n1
Drug uptake [1]: 0.31 to 0.93 µM
CL/F [2]: 86 mL/min/kg
fAUC/dose [3]: 68.6 µg·h/mL
fraction unbound [4]: 0.369
Cp(f) [5]: 2700 nM
clearance [6]: 45 mL/min/kg
AUC/dose [7]: 186 µg·h/mL
Activity [8]: 2 log10CFU
Cp(f) [9]: 28000 nM
MIC [10]: 1 µg/mL (≈ 2.08 µM)
Vd [11]: 21 L/kg
Activity [12]: inactive
half-life [13]: 5.2 h
MIC [14]: 1 to 16 µg/mL (≈ 2.08 to 33.3 µM)
MIC [15]: 0.25 µg/mL (≈ 0.52 µM)

COc1ccc2ncc(F)c(C[C@H](N)[C@@H]3CC[C@@H](NCc4ccc5c(n4)NC(=O)CO5)CO3)c2n1
fraction unbound [16]: 0.15
Drug uptake [1]: 0.5 µM
Vd [17]: 12.3 L/kg
MIC [18]: 0.063 µg/mL (≈ 0.131 µM)
MIC [19]: 0.031 µg/mL (≈ 0.0642 µM)
RatioAUC/MIC [20]: 23.5
Cp(f) [5]: 1800 nM
half-life [21]: 5.6 h
Ratio [22]: 8
Ratio [23]: 2
Activity [24]: >2.5 log10CFU
Cp(f) [9]: 1800 nM
solubility [25]: > 100 µg/mL
fAUC/dose [26]: 35.4 µg·h/mL
MIC [27]: 0.008 µg/mL (≈ 0.0166 µM)
MIC [10]: 0.25 µg/mL (≈ 0.518 µM)
Ratio [28]: 8
Vd [11]: 25 L/kg
MIC [29]: 0.008 µg/mL (≈ 0.0166 µM)
MIC [14]: 0.125 to 4 µg/mL (≈ 0.259 to 8.29 µM)
